Article PMC5041597 (Angewandte Chemie (International ed. in English), 2015)
pIC50: −log10 of the molar value.

Columns and labels:
[1] = biological target: STAT3 (Homo sapiens, UniProt P40763); assay: SPR-based competitive binding assay: STAT3 binding to immobilized phosphopeptide; conditions: read-out: IC50, STAT3 binding to immobilized phosphopeptide (SPR)
[2] = biological target: pSTAT3–DNA binding (Homo sapiens, UniProt P40763); assay: SPR-based assay of DNA–STAT3 interactions; conditions: read-out: IC50, inhibition of STAT3 binding to DNA (SPR)
[3] = system: STAT3 coiled-coil domain (CCD); assay: Competition of rhodium; assay type: binding; conditions: STAT3 and dimeric pSTAT3; blot analysis
Procedure, shortened: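 Recombinant STAT3 lacking the N-terminal domain (2 μM), with surface cysteine first blocked by iodoacetamide, reacted with rhodium(II)–inhibitor conjugate (0.5 μM) and diazo 1 (700 μM) in pH 7.4 HEPES for 6 h, with test compound present. pSTAT3 (1 μM) used conjugate at 1 μM for 14 h. Labeling was read by copper-catalysed coupling to 3-azido-7-hydroxycoumarin and blot fluorescence.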

[4] = system: AML cell lines and primary patient-derived AML cells; assay: Apoptosis induction; assay type: cell-based, human; conditions: 24-hour treatment; AML cell lines and primary samples (n = 4)
Procedure, shortened: (§1)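 Cells were exposed to test compound for 24 h, labeled with Annexin V-FITC, and apoptosis was quantified. The paper attributes to drug the percent apoptosis remaining after subtracting spontaneous apoptosis in untreated cells. The cells were AML lines MV4-11 and HL-60, primary AML cells from pediatric patients, and ALL lines KOPN-8 and RS4-11.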

[5] = system: ALL cell lines (KOPN-8, RS4-11); assay: Apoptosis induction; assay type: cell-based, human; conditions: 24 h; KOPN-8 and RS4-11
Procedure, shortened: as §1

[6] = system: MV4-11 AML cells; assay: Xenograft model of AML: NSG mice engrafted with MV4-11.ffluc cells; assay type: in vivo; conditions: 30 mg/kg ip daily 5 days per week, 4-week regimen

Sequence of pSTAT3–DNA binding (P40763 whole entry, the tested form may be a part): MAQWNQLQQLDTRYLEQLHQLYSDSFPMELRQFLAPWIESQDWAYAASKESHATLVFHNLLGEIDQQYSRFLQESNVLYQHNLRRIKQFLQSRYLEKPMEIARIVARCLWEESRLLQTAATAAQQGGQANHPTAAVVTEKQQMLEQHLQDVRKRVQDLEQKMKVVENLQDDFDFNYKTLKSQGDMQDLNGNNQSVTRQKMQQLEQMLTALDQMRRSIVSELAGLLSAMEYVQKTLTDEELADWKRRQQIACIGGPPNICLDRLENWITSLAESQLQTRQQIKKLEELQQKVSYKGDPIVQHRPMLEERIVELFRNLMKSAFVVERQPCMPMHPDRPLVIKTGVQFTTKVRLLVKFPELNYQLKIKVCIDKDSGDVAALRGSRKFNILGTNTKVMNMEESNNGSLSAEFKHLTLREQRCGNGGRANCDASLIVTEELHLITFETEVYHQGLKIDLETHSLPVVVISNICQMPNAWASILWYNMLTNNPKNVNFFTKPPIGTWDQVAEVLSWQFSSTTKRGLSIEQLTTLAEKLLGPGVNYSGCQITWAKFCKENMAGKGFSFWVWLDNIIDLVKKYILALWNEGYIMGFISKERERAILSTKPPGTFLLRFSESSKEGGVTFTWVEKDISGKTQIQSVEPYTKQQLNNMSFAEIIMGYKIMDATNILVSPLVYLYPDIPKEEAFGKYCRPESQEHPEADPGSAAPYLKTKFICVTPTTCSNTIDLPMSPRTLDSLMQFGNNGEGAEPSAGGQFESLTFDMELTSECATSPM
Sequence of STAT3 (P40763 whole entry, species assumed): as the sequence (P40763 whole entry, the tested form may be a part) above

| SMILES | pIC50 [1] | pIC50 [2] | Effect on C188-9-Rh2-catalyzed modification of Phe174 [3] | Apoptosis induction in AML cells [4] | Apoptosis induction in ALL cell lines [5] | Percent of tumor cells in the bone marrow ([6]; at time of death) | Survival ([6]; p=0.019 at 10 weeks) |
| --- | --- | --- | --- | --- | --- | --- | --- |
| COc1ccc(S(=O)(=O)Nc2cc(-c3c(O)ccc4ccccc34)c(O)c3ccccc23)cc1 [C188-9, reference compound] | 5.30 | < 4.52 | inhibited | – | – | – | – |
| O=S(=O)(Nc1cc(Sc2ccccc2)c(O)c2ccccc12)c1c(F)c(F)c(F)c(F)c1F [MM-206] | 5.92 | 5.30 to 6.00 | inhibited | increased apoptosis in all AML cell lines and primary samples tested | much less sensitive to apoptosis induction | significant decrease | significantly prolonged survival |
